What was measured:
[1] = Prodrug activation in C57BL/6 mouse brain assessed as FAAH-mediated sobetirome formation at 3.05 umol/kg, ip after 1 hr by LC-MS/MS analysis; format: organism-based; settings: in vivo
[2] = biological target: T1, Fatty-acid amide hydrolase 1 (Homo sapiens, UniProt O00519); test: Prodrug activation in COS7 cells overexpressing human FAAH assessed as FAAH-mediated sobetirome formation by measuring compound hydrolysis rate at 100 uM by LC-MS/MS analysis; format: cell-based
T1 sequence (O00519 whole entry): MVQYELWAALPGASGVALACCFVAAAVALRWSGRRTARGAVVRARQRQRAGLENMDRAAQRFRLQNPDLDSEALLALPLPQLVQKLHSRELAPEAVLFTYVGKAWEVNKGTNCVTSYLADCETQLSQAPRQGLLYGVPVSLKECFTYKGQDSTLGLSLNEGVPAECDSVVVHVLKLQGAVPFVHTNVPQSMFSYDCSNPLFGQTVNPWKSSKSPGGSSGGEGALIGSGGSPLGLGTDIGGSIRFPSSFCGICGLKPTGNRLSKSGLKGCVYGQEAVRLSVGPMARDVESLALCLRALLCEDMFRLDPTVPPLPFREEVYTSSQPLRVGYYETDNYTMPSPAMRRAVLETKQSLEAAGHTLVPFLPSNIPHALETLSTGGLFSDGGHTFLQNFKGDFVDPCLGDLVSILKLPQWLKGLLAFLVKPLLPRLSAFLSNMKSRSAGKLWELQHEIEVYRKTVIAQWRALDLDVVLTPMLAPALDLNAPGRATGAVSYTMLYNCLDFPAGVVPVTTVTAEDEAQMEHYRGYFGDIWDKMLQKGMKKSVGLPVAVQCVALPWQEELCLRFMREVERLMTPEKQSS
Procedure, shortened: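 Hydrolysis kinetics were measured in homogenate of COS-7 cells overexpressing human FAAH, with prodrug substrate at 100 µM. Rate is given as nmol mg-1 min-1, mean ± SEM, n = 3.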

[3] = Prodrug activation in C57BL/6 mouse serum assessed as FAAH-mediated sobetirome formation at 3.05 umol/kg, ip after 1 hr by LC-MS/MS analysis; format: organism-based; settings: in vivo
[4] = Brain to serum permeability coefficient, Kp of the compound in C57BL/6 mouse assessed as sobetirome level at 3.05 umol/kg, ip after 1 hr by LC-MS/MS analysis; format: ADME, organism-based
[5] = Brain to serum permeability coefficient, Kp of the compound in C57BL/6 mouse at 3.05 umol/kg, ip after 1 hr by LC-MS/MS analysis; format: ADME, organism-based
[6] = Drug uptake in C57BL/6 mouse brain at 3.05 umol/kg, ip after 1 hr by LC-MS/MS analysis; format: ADME, organism-based; settings: read-out: Drug uptake
[7] = Drug uptake in C57BL/6 mouse serum at 3.05 umol/kg, ip after 1 hr by LC-MS/MS analysis; format: ADME, organism-based; settings: read-out: Drug uptake

Compound	Drug uptake [1]	Drug metabolism [2]	Drug uptake [3]	Kp [4]	Kp at 1 h [5]	concentration at 1 h [6]	concentration at 1 h [7]
Cc1cc(OCC(=O)NCC#N)cc(C)c1Cc1ccc(O)c(C(C)C)c1	59.9 ng/g	5 nmol/mg/min	107.7 ng/g	0.57			
Cc1cc(OCC(=O)NC(CO)CO)cc(C)c1Cc1ccc(O)c(C(C)C)c1	2.6 ng/g	3.7 nmol/mg/min	98 ng/g	0.03			
C#CCNC(=O)COc1cc(C)c(Cc2ccc(O)c(C(C)C)c2)c(C)c1	59.5 ng/g	3.2 nmol/mg/min	59.4 ng/g	0.99			
Cc1cc(OCC(=O)NCC(F)(F)F)cc(C)c1Cc1ccc(O)c(C(C)C)c1	59.4 ng/g	4.8 nmol/mg/min	80.2 ng/g	0.76			
Cc1cc(OCC(=O)NCCc2ccccc2)cc(C)c1Cc1ccc(O)c(C(C)C)c1	11.3 ng/g	1 nmol/mg/min	8.6 ng/g	1.31			
Cc1cc(OCC(=O)NCCO)cc(C)c1Cc1ccc(O)c(C(C)C)c1	25.5 ng/g	4.8 nmol/mg/min	66.8 ng/g	0.37			
Cc1cc(OCC(=O)NCC(C)O)cc(C)c1Cc1ccc(O)c(C(C)C)c1 (stereo not given)	38.7 ng/g	3.6 nmol/mg/min	55.7 ng/g	0.72			
Cc1cc(OCC(=O)NCC(F)F)cc(C)c1Cc1ccc(O)c(C(C)C)c1	125.4 ng/g	3.4 nmol/mg/min	128.8 ng/g	1.04			
Cc1cc(OCC(=O)NCCc2ccc(O)c(O)c2)cc(C)c1Cc1ccc(O)c(C(C)C)c1	7.4 ng/g	0.8 nmol/mg/min	4.9 ng/g	0.94			
Cc1cc(OCC(=O)Nc2cccc(O)c2)cc(C)c1Cc1ccc(O)c(C(C)C)c1	12.8 ng/g	10.1 nmol/mg/min	325.7 ng/g	0.04			
Cc1cc(OCC(=O)NCCN)cc(C)c1Cc1ccc(O)c(C(C)C)c1	0.8 ng/g	5.6 nmol/mg/min	6.9 ng/g	0.07			
Cc1cc(OCC(=O)N(C)C)cc(C)c1Cc1ccc(O)c(C(C)C)c1	32.2 ng/g	4.3 nmol/mg/min	10.4 ng/g	3.17			
Cc1cc(OCC(=O)Nc2ccccc2O)cc(C)c1Cc1ccc(O)c(C(C)C)c1	7.4 ng/g	1.4 nmol/mg/min	174.7 ng/g	0.04			
Cc1cc(OCC(=O)NCCNS(C)(=O)=O)cc(C)c1Cc1ccc(O)c(C(C)C)c1	1.6 ng/g	2.4 nmol/mg/min	26.2 ng/g	0.06			
Cc1cc(OCC(=O)NCCS(=O)(=O)[O-])cc(C)c1Cc1ccc(O)c(C(C)C)c1.[Na+]	7.1 ng/g	8.9 nmol/mg/min	45.7 ng/g	0.18			
Cc1cc(OCC(=O)NC(C)CO)cc(C)c1Cc1ccc(O)c(C(C)C)c1 (stereo not given)	22.3 ng/g	4.5 nmol/mg/min	33.7 ng/g	0.69			
Cc1cc(OCC(=O)NCc2ccccc2)cc(C)c1Cc1ccc(O)c(C(C)C)c1	15.7 ng/g	1.7 nmol/mg/min	15.2 ng/g	0.95			
Cc1cc(OCC(=O)Nc2cccc(F)c2)cc(C)c1Cc1ccc(O)c(C(C)C)c1	15.4 ng/g	2.1 nmol/mg/min	383.8 ng/g	0.04			

Next, values leading:

Drug uptake [1]	Drug metabolism [2]	Drug uptake [3]	Kp [4]	Kp at 1 h [5]	concentration at 1 h [6]	concentration at 1 h [7]	Compound
8.4 ng/g	4.1 nmol/mg/min	209.7 ng/g	0.04				CONC(=O)COc1cc(C)c(Cc2ccc(O)c(C(C)C)c2)c(C)c1
68.2 ng/g	3.8 nmol/mg/min	199.5 ng/g	0.58				Cc1cc(OCC(=O)NN)cc(C)c1Cc1ccc(O)c(C(C)C)c1
58.2 ng/g	3.4 nmol/mg/min	21.5 ng/g	2.74				CCNC(=O)COc1cc(C)c(Cc2ccc(O)c(C(C)C)c2)c(C)c1
79.2 ng/g	3.7 nmol/mg/min	110.6 ng/g	0.75				Cc1cc(OCC(=O)NC2COC2)cc(C)c1Cc1ccc(O)c(C(C)C)c1
2.8 ng/g	4.9 nmol/mg/min	127.7 ng/g	0.03				Cc1cc(OCC(=O)NO)cc(C)c1Cc1ccc(O)c(C(C)C)c1
58 ng/g	3.2 nmol/mg/min	23.8 ng/g	2.49				Cc1cc(OCC(=O)NC2CC2)cc(C)c1Cc1ccc(O)c(C(C)C)c1
20.2 ng/g	2.6 nmol/mg/min	16.9 ng/g	1.15				CCCNC(=O)COc1cc(C)c(Cc2ccc(O)c(C(C)C)c2)c(C)c1
				0.03	3.6 ng/g	319 ng/g	Cc1cc(OCC(=O)O)cc(C)c1Cc1ccc(O)c(C(C)C)c1 [SOBETIROME]
33.4 ng/g	3.6 nmol/mg/min	25.4 ng/g	1.23				C=CCNC(=O)COc1cc(C)c(Cc2ccc(O)c(C(C)C)c2)c(C)c1
93.9 ng/g	4.7 nmol/mg/min	79.5 ng/g	1.17				Cc1cc(OCC(N)=O)cc(C)c1Cc1ccc(O)c(C(C)C)c1
107.1 ng/g	3.5 nmol/mg/min	64.2 ng/g	1.7				Cc1cc(OCC(=O)NCCF)cc(C)c1Cc1ccc(O)c(C(C)C)c1
